Compound activity (PubChem BioAssay)
Diaph act CS = counter-screen for diaphorase-based assays: diaphorase activators and chemical reducers. Diaphorase/resazurin coupled assay, resorufin fluorescence, 16 min; hits give high values; 1 = vehicle wells, 0 = NADH-free wells. activation factor at 20 µM. 190,000 tested, 0.005% active. AID 1229;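 active = diaphorase activity raised at least twofold by the compound at 20 µM; inactive = activation factor below 2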
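System – purified diaphorase enzyme from Clostridium kluyveri · Input – enzyme 0.07 U/mL final · Also added – final NADH 0.114 mM, resazurin 0.1 mM · Measured by – fluorescence of resorufin, 544 nm excitation, 590 nm emission · Timing – 16 min enzyme reaction, ambient temperature · Measure – resorufin increase flagging diaphorase activators or reducers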
PMI act = activators of human phosphomannose isomerase; P34949; purified human PMI, coupled resazurin fluorescence, 20 min; hits give high values; 1 = vehicle control, 0 substrate-free wells; activation factor at 20 µM; 190,000 tested, 0.005% active;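 active = activation factor of 2 or more at 20 µM, relative to plate controls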
Target sequence (P34949 whole entry, looked up): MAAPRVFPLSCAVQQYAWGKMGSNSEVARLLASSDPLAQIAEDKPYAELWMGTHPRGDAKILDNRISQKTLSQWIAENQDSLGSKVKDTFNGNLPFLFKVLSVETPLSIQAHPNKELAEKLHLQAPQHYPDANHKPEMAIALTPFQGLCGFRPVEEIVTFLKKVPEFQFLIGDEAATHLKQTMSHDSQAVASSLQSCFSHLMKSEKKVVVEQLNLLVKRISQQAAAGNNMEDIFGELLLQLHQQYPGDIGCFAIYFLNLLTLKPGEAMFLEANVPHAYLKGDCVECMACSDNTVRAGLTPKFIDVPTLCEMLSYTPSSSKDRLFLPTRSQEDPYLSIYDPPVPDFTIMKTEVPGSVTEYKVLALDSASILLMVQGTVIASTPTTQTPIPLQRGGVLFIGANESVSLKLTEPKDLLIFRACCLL
G6PDH counter = inhibits Leuconostoc G6PDH, flagging false hits in G6PDH-based assays | Purified L. mesenteroides G6PDH, diaphorase/resazurin coupled fluorescence, 45 min | inhibition, % at 5 µM | 200,000 tested, 0.12% active | AID 1020; in the data active = inhibition above about 50%
Diaph inh CS = diaphorase inhibition or chemical oxidation counter-screen; 190,000 tested, 0.69% active; diaphorase resazurin-to-resorufin fluorescence, NADH, 16 min; bacterial (C. kluyveri) enzyme, not human; inhibition, % at 20 µM; AID 1217;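 active = primary screen inhibition at 20 µM above a set limit, cut at about 50% in these data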
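Assay system: diaphorase enzyme from Clostridium kluyveri. Quantity: enzyme working solution with 0.14 U/mL diaphorase. Schedule: reaction incubation of 16 min at room temperature. Technique: resorufin fluorescence, excitation 544 nm, emission 590 nm. Controls: No-NADH positive control and DMSO neutral control.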
PMI act hi M6P = increases human PMI activity with near-saturating mannose 6-phosphate; P34949; coupled PMI enzyme assay, resazurin fluorescence, 20 min; hits give high values; 1 = untreated enzyme, 0 = substrate-free blank; activation factor at 20 µM; 190,000 tested, 0.34% active; AID 1216;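 active = activation factor of 2 or more at 20 µM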
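Test system – human PMI in coupled enzyme assay · Timing – 20 min incubation at room temperature · Detection – Diaphorase-driven resazurin-to-resorufin fluorescence, excitation 544, emission 590 nm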
Numbers stand for hits. Most compounds without a hit are left out; they make up all but 1.1% or so of the library.

What do the screens show for `CCOP(=O)(OCC)c1nc(/C=C/c2ccccc2)oc1NCc1ccccc1`?
Diaph act CS: inactive; PMI act: inactive; G6PDH counter: inactive; Diaph inh CS: 54.1; PMI act hi M6P: inactive

Results for CN1c2ccsc2/C(=N/Nc2ccc(F)cc2)CS1(=O)=O ?
Diaph act CS: inactive; PMI act: inactive; G6PDH counter: inactive; Diaph inh CS: inactive; PMI act hi M6P: inactive

How did CC/C(=N/O)c1cnnc(SC)n1 do in these assays?
Diaph act CS: inactive; PMI act: inactive; G6PDH counter: inactive; Diaph inh CS: inactive; PMI act hi M6P: inactive

How did CC(=O)OCCNc1cc(SC(C)C)c2nonc2c1[N+](=O)[O-] do in these assays?
Diaph act CS: inactive; PMI act: inactive; G6PDH counter: inactive; Diaph inh CS: 52; PMI act hi M6P: inactive

How did COc1ccc(CCNC(=O)CC2Nc3ccccc3NC2=O)cc1OC (centres undefined) do in these assays?
Diaph act CS: inactive; PMI act: inactive; G6PDH counter: inactive; Diaph inh CS: 52; PMI act hi M6P: inactive

Results for Cc1ccc(/C([O-])=C(/C(=S)NCc2ccc3c(c2)OCO3)[n+]2ccc(N(C)C)cc2)c(C)c1 ?
Diaph act CS: inactive; PMI act: inactive; G6PDH counter: inactive; Diaph inh CS: inactive; PMI act hi M6P: inactive

Results for COc1cc(O)c(NC(C)=O)c2nonc12 ?
Diaph act CS: inactive; PMI act: inactive; G6PDH counter: inactive; Diaph inh CS: 63; PMI act hi M6P: inactive

How did Cc1cc(N2CCOCC2)ccc1/C=C1/SC(=O)NC1=O do in these assays?
Diaph act CS: inactive; PMI act: inactive; G6PDH counter: inactive; Diaph inh CS: inactive; PMI act hi M6P: inactive

What do the screens show for `CC/C(=N/Nc1ccc(Cl)cc1)c1cnnc(SC)n1`?
Diaph act CS: inactive; PMI act: inactive; G6PDH counter: inactive; Diaph inh CS: inactive; PMI act hi M6P: 2.5

Results for O=C(CSCc1ccc(Br)cc1)N1CCCC1 ?
Diaph act CS: inactive; PMI act: inactive; G6PDH counter: inactive; Diaph inh CS: inactive; PMI act hi M6P: inactive

How did O=C(O)c1cc2nc(-c3ccccc3)cc(C(F)(F)F)n2n1 do in these assays?
Diaph act CS: inactive; PMI act: inactive; G6PDH counter: inactive; Diaph inh CS: inactive; PMI act hi M6P: inactive

Results for CO[C@H]1C=CO[C@@]2(C)Oc3c(C)c(O)c4c(O)c(c(C=NN5CCN(C6CCCC6)CC5)c(O)c4c3C2=O)NC(=O)C(C)=CC=C[C@H](C)[C@H](O)[C@@H](C)[C@@H](O)[C@@H](C)[C@H](OC(C)=O)[C@@H]1C ?
Diaph act CS: inactive; PMI act: inactive; G6PDH counter: inactive; Diaph inh CS: 84; PMI act hi M6P: inactive

What do the screens show for `CCN(CC)S(=O)(=O)c1cccc(-c2n[nH]c(=S)n2/N=C/c2ccc(Br)cc2)c1`?
Diaph act CS: inactive; PMI act: inactive; G6PDH counter: inactive; Diaph inh CS: inactive; PMI act hi M6P: inactive

How did CN1CCN(C2=C(Cl)C(=O)N(C3CCCCC3)C2=O)CC1 do in these assays?
Diaph act CS: inactive; PMI act: inactive; G6PDH counter: inactive; Diaph inh CS: inactive; PMI act hi M6P: inactive

What do the screens show for `O=C(c1ccccc1)c1ccc2nc(-c3ccco3)c(-c3ccco3)nc2c1`?
Diaph act CS: inactive; PMI act: inactive; G6PDH counter: inactive; Diaph inh CS: 74; PMI act hi M6P: inactive

Results for Cc1c(C(=O)O)c(C(=O)O)nc2ccc(N3CCOCC3)cc12 ?
Diaph act CS: inactive; PMI act: inactive; G6PDH counter: inactive; Diaph inh CS: 54.8; PMI act hi M6P: inactive

How did Cc1cccc2cc3c(N)c(C#N)sc3nc12 do in these assays?
Diaph act CS: inactive; PMI act: inactive; G6PDH counter: inactive; Diaph inh CS: inactive; PMI act hi M6P: inactive

How did Cc1ccc(/C=C2\CCCC3=C2NC(=S)NC3c2ccc(C)cc2)cc1 (centres undefined) do in these assays?
Diaph act CS: inactive; PMI act: inactive; G6PDH counter: inactive; Diaph inh CS: inactive; PMI act hi M6P: 2

How did COc1cc2c(c3oc(-c4ccccc4)cc(=O)c13)C=CC(C)(C)O2 do in these assays?
Diaph act CS: inactive; PMI act: inactive; G6PDH counter: inactive; Diaph inh CS: 82; PMI act hi M6P: inactive

How did CC/C(=N/Nc1cccc(C)c1)c1cnnc(SC)n1 do in these assays?
Diaph act CS: inactive; PMI act: inactive; G6PDH counter: inactive; Diaph inh CS: inactive; PMI act hi M6P: 2.3

How did CO[C@H]1C=CO[C@@]2(C)Oc3c(C)c(O)c4c(O)c(c(C=NN5CCN(C)CC5)c(O)c4c3C2=O)NC(=O)C(C)=CC=C[C@H](C)[C@H](O)[C@@H](C)[C@@H](O)[C@@H](C)[C@H](OC(C)=O)[C@@H]1C do in these assays?
Diaph act CS: inactive; PMI act: inactive; G6PDH counter: inactive; Diaph inh CS: inactive; PMI act hi M6P: inactive

What do the screens show for `COc1cc(CN2CCN(c3ccccc3F)CC2)cc(OC)c1O`?
Diaph act CS: inactive; PMI act: inactive; G6PDH counter: 54; Diaph inh CS: inactive; PMI act hi M6P: inactive

Results for COC(=O)[C@@]1(Cc2ccc(F)cc2)[C@H]2c3cc(C(=O)N4CCCC4)n(CCc4ccc(O)c(O)c4)c3C[C@H]2CN1C(=O)c1ccccc1 ?
Diaph act CS: inactive; PMI act: inactive; G6PDH counter: inactive; Diaph inh CS: 51.8; PMI act hi M6P: inactive

Results for O=C1NCCCC2c3c(cc(Br)c(O)c3Br)OC12N1CCOCC1 (centres undefined) ?
Diaph act CS: inactive; PMI act: inactive; G6PDH counter: inactive; Diaph inh CS: inactive; PMI act hi M6P: inactive

What do the screens show for `O=C(NC1=C(NC2CCS(=O)(=O)C2)C(=O)c2ccccc2C1=O)c1ccccc1` (centres undefined)?
Diaph act CS: inactive; PMI act: inactive; G6PDH counter: 51; Diaph inh CS: 72; PMI act hi M6P: inactive

Results for Cc1cccc(Nc2nnc(-c3ccc(C(=O)N4C[C@H]5C[C@H](C4)c4cccc(=O)n4C5)cc3)c3ccccc23)c1 ?
Diaph act CS: inactive; PMI act: inactive; G6PDH counter: inactive; Diaph inh CS: inactive; PMI act hi M6P: inactive

Results for O=C(N/N=C/c1cc([N+](=O)[O-])ccc1O)C1CCCCC1 ?
Diaph act CS: inactive; PMI act: inactive; G6PDH counter: inactive; Diaph inh CS: 56; PMI act hi M6P: inactive

How did CN(C)c1cc(N/N=C\c2ccccc2)nc(N(C)C)n1 do in these assays?
Diaph act CS: inactive; PMI act: inactive; G6PDH counter: 53.6; Diaph inh CS: 51.5; PMI act hi M6P: inactive

Results for N#C/C(=C\c1cccs1)C(=O)Nc1nccs1 ?
Diaph act CS: inactive; PMI act: inactive; G6PDH counter: inactive; Diaph inh CS: inactive; PMI act hi M6P: inactive

Results for CC1(CC(=O)N/N=C/c2cc([N+](=O)[O-])c(O)cc2O)OCCO1 ?
Diaph act CS: inactive; PMI act: inactive; G6PDH counter: inactive; Diaph inh CS: 60; PMI act hi M6P: inactive

Results for COc1ccc(/C(C)=N/Nc2cccc(C(=O)O)c2)cc1OC ?
Diaph act CS: inactive; PMI act: inactive; G6PDH counter: inactive; Diaph inh CS: inactive; PMI act hi M6P: 2.5

Results for CC(=O)n1cc([C@H]2C=C(C(=O)NCc3ccccc3)O[C@@H](OCc3ccc(CO)cc3)C2)c2ccccc21 ?
Diaph act CS: inactive; PMI act: inactive; G6PDH counter: inactive; Diaph inh CS: inactive; PMI act hi M6P: inactive

How did CCCCCCCCC(=O)N/N=C(\C)c1cccnc1 do in these assays?
Diaph act CS: inactive; PMI act: inactive; G6PDH counter: inactive; Diaph inh CS: inactive; PMI act hi M6P: 2.3
